Experimental data from ChEMBL document CHEMBL1143415, “Differential fungicidal activities of amphotericin B and voriconazole against Aspergillus species determined by microbroth methodology” (Antimicrob Agents Chemother, 2007).
In brackets after ≈: the same amount, converted by molar mass.

Key:
Aspergillus fumigatus [1] = experiment: Antifungal activity against Aspergillus fumigatus ATCC MYA-3626 after 48 hrs by CLSI M38-A microdilution method; assay type: functional
In short: (§1)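 CLSI M38-A broth microdilution in RPMI 1640 (L-glutamine, no bicarbonate, 0.165 M MOPS, pH 7.0). Conidia come from potato dextrose agar slants grown 5 to 7 days at 35°C, suspended in saline with 0.025% Tween 20 and counted by hemacytometer. Final inoculum 0.5 × 10^4 to 5 × 10^4 CFU/ml. Twofold dilutions in flat-bottom plates, 37°C for 48 h. MIC is the lowest concentration with no visible growth. Duplicate plates, two experiments.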

Aspergillus flavus [2] = experiment: Antifungal activity against Aspergillus flavus ATCC MYA-3631 after 48 hrs by CLSI M38-A microdilution method; assay type: functional
In short: (§2)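 CLSI M38-A broth microdilution. Conidia came from 5–7 d potato dextrose agar slants at 35°C, suspended in saline with 0.025% Tween 20 and counted by hemacytometer. Final inoculum was 0.5×10^4 to 5×10^4 CFU/ml in RPMI 1640 with MOPS, pH 7.0. Final drug ranges: amphotericin B 0.015–16 mg/liter, voriconazole 0.008–8 mg/liter. Plates ran 48 h at 37°C. MIC = lowest concentration with no visible growth. Duplicate plates; experiments done twice.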

Aspergillus terreus [3] = experiment: Antifungal activity against Aspergillus terreus ATCC MYA-3633 after 48 hrs by CLSI M38-A microdilution method; assay type: functional; in short: as §2
Aspergillus fumigatus [4] = experiment: Antifungal activity against Aspergillus fumigatus ATCC MYA-3626 after 24 to 48 hrs by culture-based CFU method; assay type: functional
In short: (§3)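 Done after the 48 h M38-A MIC plates. Clear wells and the 0.5× MIC well were pipetted five times, and 20 μl or 100 μl was subcultured on Sabouraud dextrose agar for 24–48 h at 37°C before CFU counting. MFC = lowest concentration giving no growth for each volume.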

Aspergillus flavus [5] = experiment: Antifungal activity against Aspergillus flavus ATCC MYA-3631 after 24 to 48 hrs by culture-based CFU method; assay type: functional; in short: as §3
Aspergillus terreus [6] = experiment: Antifungal activity against Aspergillus terreus ATCC MYA-3633 after 24 to 48 hrs by culture-based CFU method; assay type: functional; in short: as §3
Aspergillus fumigatus [7] = experiment: Antifungal activity against Aspergillus fumigatus ATCC MYA-3626 after 24 hrs by microbroth colorimetric XTT method; assay type: functional
In short: (§4)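 Done after the 48 h M38-A MIC plates. Clear wells and the 0.5× MIC well were aspirated, washed twice with 37°C saline, refilled with fresh RPMI, then incubated 24 h at 37°C. XTT (0.1 mg/ml) with menadione (25 μM), both final, was added for 2 h. A450/630 was read minus background from conidia-free wells. MFC = lowest concentration with absorbance <0.01, a cutoff set by ROC against microscopic growth.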

Aspergillus flavus [8] = experiment: Antifungal activity against Aspergillus flavus ATCC MYA-3631 after 24 hrs by microbroth colorimetric XTT method; assay type: functional; in short: as §4
Aspergillus terreus [9] = experiment: Antifungal activity against Aspergillus terreus ATCC MYA-3633 after 24 hrs by microbroth colorimetric XTT method; assay type: functional; in short: as §4
Aspergillus fumigatus [10] = experiment: Antifungal activity against Aspergillus fumigatus isolate at 20 CFU infectious rate after 24 hrs by culture-based CFU method; assay type: functional; in short: as §3
Aspergillus flavus [11] = experiment: Antifungal activity against Aspergillus flavus isolate at 20 CFU infectious rate after 24 hrs by culture-based CFU method; assay type: functional; in short: as §3
Aspergillus terreus [12] = experiment: Antifungal activity against Aspergillus terreus isolate at 20 CFU infectious rate after 24 hrs by culture-based CFU method; assay type: functional; in short: as §3
Aspergillus fumigatus [13] = experiment: Antifungal activity against Aspergillus fumigatus isolate at 100 CFU infectious rate after 24 hrs by culture-based CFU method; assay type: functional; in short: as §3
Aspergillus flavus [14] = experiment: Antifungal activity against Aspergillus flavus isolate at 100 CFU infectious rate after 24 hrs by culture-based CFU method; assay type: functional; in short: as §3
Aspergillus terreus [15] = experiment: Antifungal activity against Aspergillus terreus isolate at 100 CFU infectious rate after 24 hrs by culture-based CFU method; assay type: functional; in short: as §3
Aspergillus fumigatus [16] = experiment: Ratio of MFC for Aspergillus fumigatus isolate to MIC for Aspergillus fumigatus isolate; assay type: functional
In short: (§5)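 Per-isolate ratio of the XTT-based MFC (24 h post-wash regrowth, absorbance cutoff 0.01) to the 48 h CLSI M38-A MIC, taken as the median of two replicate experiments. A ratio of ≤4 was counted fungicidal and >4 fungistatic.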

Aspergillus flavus [17] = experiment: Ratio of MFC for Aspergillus flavus isolate to MIC for Aspergillus flavus isolate; assay type: functional; in short: as §5
Aspergillus terreus [18] = experiment: Ratio of MFC for Aspergillus terreus isolate to MIC for Aspergillus terreus isolate; assay type: functional; in short: as §5
Aspergillus fumigatus [19] = experiment: Antifungal activity against Aspergillus fumigatus isolate after 8 hrs by microbroth colorimetric XTT method relative to control; assay type: functional
Aspergillus flavus [20] = experiment: Antifungal activity against Aspergillus flavus isolate after 8 hrs by microbroth colorimetric XTT method relative to control; assay type: functional
Aspergillus terreus [21] = experiment: Antifungal activity against Aspergillus terreus isolate after 8 hrs by microbroth colorimetric XTT method relative to control; assay type: functional
Aspergillus fumigatus [22] = experiment: Antifungal activity against Aspergillus fumigatus isolate after 48 hrs by CLSI M38-A microdilution method; assay type: functional; in short: as §1
Aspergillus flavus [23] = experiment: Antifungal activity against Aspergillus flavus isolate after 48 hrs by CLSI M38-A microdilution method; assay type: functional; in short: as §2
Aspergillus terreus [24] = experiment: Antifungal activity against Aspergillus terreus isolate after 48 hrs by CLSI M38-A microdilution method; assay type: functional; in short: as §2
Aspergillus fumigatus [25] = experiment: Antifungal activity against Aspergillus fumigatus isolate after 24 hrs by microbroth colorimetric XTT method; assay type: functional, organism-based; in short: as §4
Aspergillus flavus [26] = experiment: Antifungal activity against Aspergillus flavus isolate after 24 hrs by microbroth colorimetric XTT method; assay type: functional, organism-based; in short: as §4
Aspergillus terreus [27] = experiment: Antifungal activity against Aspergillus terreus isolate after 24 hrs by microbroth colorimetric XTT method; assay type: functional, organism-based; in short: as §4
Aspergillus fumigatus [28] = experiment: Antifungal activity against Aspergillus fumigatus isolate after 6 to 8 hrs by microbroth colorimetric XTT method relative to control; assay type: functional
Aspergillus flavus [29] = experiment: Antifungal activity against Aspergillus flavus isolate after 6 to 8 hrs by microbroth colorimetric XTT method relative to control; assay type: functional
Aspergillus terreus [30] = experiment: Antifungal activity against Aspergillus terreus isolate after 6 to 8 hrs by microbroth colorimetric XTT method relative to control; assay type: functional
Aspergillus flavus [31] = experiment: Antifungal activity against Aspergillus flavus isolate after 48 hrs by NCCLS M38-A broth microdilution method; assay type: functional; in short: as §2
Aspergillus fumigatus [32] = experiment: Antifungal activity against Aspergillus fumigatus isolate after 48 hrs by NCCLS M38-A broth microdilution method; assay type: functional; in short: as §2

Row | Structure (SMILES) | MIC (Aspergillus fumigatus [1]) [µg/mL] | MIC (Aspergillus flavus [2]) [µg/mL] | MIC (Aspergillus terreus [3]) [µg/mL] | MFC (Aspergillus fumigatus [4]) [µg/mL] | MFC (Aspergillus flavus [5]) [µg/mL] | MFC (Aspergillus terreus [6]) [µg/mL] | MFC (Aspergillus fumigatus [7]) [µg/mL] | MFC (Aspergillus flavus [8]) [µg/mL] | MFC (Aspergillus terreus [9]) [µg/mL] | MFC (Aspergillus fumigatus [10]) [µg/mL] | MFC (Aspergillus flavus [11]) [µg/mL] | MFC (Aspergillus terreus [12]) [µg/mL] | MFC (Aspergillus fumigatus [13]) [µg/mL] | MFC (Aspergillus flavus [14]) [µg/mL] | MFC (Aspergillus terreus [15]) [µg/mL] | MFC/MIC ratio (Aspergillus fumigatus [16]) | MFC/MIC ratio (Aspergillus flavus [17]) | MFC/MIC ratio (Aspergillus terreus [18]) | MIC (Aspergillus fumigatus [22]) [µg/mL] | MIC (Aspergillus flavus [23]) [µg/mL] | also measured
1 | C[C@@H]1[C@H](O)[C@@H](C)/C=C/C=C/C=C/C=C/C=C/C=C/C=C/[C@H](O[C@@H]2O[C@H](C)[C@@H](O)[C@H](N)[C@@H]2O)C[C@@H]2O[C@](O)(C[C@@H](O)C[C@@H](O)[C@H](O)CC[C@@H](O)C[C@@H](O)CC(=O)O[C@H]1C)C[C@H](O)[C@H]2C(=O)O [AMPHOTERICIN B] | 1 (≈ 1.08 µM) | 1 (≈ 1.08 µM) | 2 (≈ 2.16 µM) | 1 (≈ 1.08 µM) | 1 (≈ 1.08 µM) | > 2 | 1 (≈ 1.08 µM) | 2 (≈ 2.16 µM) | > 16 | 1 (≈ 1.08 µM) | 1 (≈ 1.08 µM) | > 16 | 2 (≈ 2.16 µM) | 2 (≈ 2.16 µM) | > 16 | 2 | 2 | 16 | 1 (≈ 1.08 µM) | 1 (≈ 1.08 µM) | Activity (Aspergillus fumigatus [19]): 16%; Activity (Aspergillus flavus [20]): 3%; Activity (Aspergillus terreus [21]): 3%; MIC (Aspergillus terreus [24]): 2 µg/mL (≈ 2.16 µM); EC50 (Aspergillus fumigatus [25]): 0.95 µg/mL (≈ 1.03 µM); MFC (Aspergillus fumigatus [25]): 1 µg/mL (≈ 1.08 µM); EC50 (Aspergillus flavus [26]): 1.1 µg/mL (≈ 1.19 µM); MFC (Aspergillus flavus [26]): 2 µg/mL (≈ 2.16 µM); EC50 (Aspergillus terreus [27]): 9.55 µg/mL (≈ 10.3 µM); MFC (Aspergillus terreus [27]): > 16 µg/mL
2 | C[C@@H](c1ncncc1F)[C@](O)(Cn1cncn1)c1ccc(F)cc1F [VORICONAZOLE] | 1 (≈ 2.86 µM) | 0.5 (≈ 1.43 µM) | 0.5 (≈ 1.43 µM) | > 4 | 0.5 (≈ 1.43 µM) | 2 (≈ 5.73 µM) | > 8 | > 4 | > 8 | 2 (≈ 5.73 µM) | 0.5 (≈ 1.43 µM) | 8 (≈ 22.9 µM) | > 8 | 1 (≈ 2.86 µM) | > 8 | > 16 | 4 | 8 | 0.5 (≈ 1.43 µM) | 0.5 (≈ 1.43 µM) | Activity (Aspergillus fumigatus [28]): 14%; Activity (Aspergillus flavus [29]): 16%; Activity (Aspergillus terreus [30]): 36%; MFC90 (Aspergillus flavus [31]): 0.25 µg/mL (≈ 0.716 µM); MFC90 (Aspergillus fumigatus [32]): 0.25 µg/mL (≈ 0.716 µM); MIC (Aspergillus terreus [24]): 1 µg/mL (≈ 2.86 µM); EC50 (Aspergillus fumigatus [25]): 2.34 µg/mL (≈ 6.7 µM); MFC (Aspergillus fumigatus [25]): > 8 µg/mL; EC50 (Aspergillus flavus [26]): 1.96 µg/mL (≈ 5.61 µM); MFC (Aspergillus flavus [26]): 4 µg/mL (≈ 11.5 µM); EC50 (Aspergillus terreus [27]): 11.7 µg/mL (≈ 33.5 µM); MFC (Aspergillus terreus [27]): > 8 µg/mL
